NPY-Y1 antag: NPY-Y1 (human) receptor antagonism; HEK293-CNG Y1 cells, membrane potential fluorescence; NPY at EC95, then isoproterenol; 200,000 tested, 1% active; inhibition, % at 3.6 µM;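 active = inhibition above the campaign mean inhibition of all tested compounds plus 3 SD, cut at about 20% in these data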;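 also: 0% = DMSO wells given NPY plus isoproterenol and 100% = isoproterenol alone without NPY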
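Material: Y1- and CNG-channel-expressing HEK293 cells / Probe or stimulus: NPY 25 nM then isoproterenol 1 µM plus Ro 20-1724 25 µM / Doses: 3.6 µM single dose, DMSO 0.4% / Schedule: compound incubation 1 h at room temperature, readout 45 min post-stimulation / Signal: membrane potential fluorescence / Benchmarks: isoproterenol-only wells as full block versus NPY-plus-isoproterenol wells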
S1P4 ag: human S1P4 receptor agonism; AID 1509; S1P4-expressing cell line, agonist reporter assay; 220,000 tested, 0.35% active; O95977; activation, % at 4.98 µM; in the data active = activation above about 11%;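 also: 0% = DMSO vehicle and 100% = reference agonist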
Target sequence (O95977 whole entry, looked up): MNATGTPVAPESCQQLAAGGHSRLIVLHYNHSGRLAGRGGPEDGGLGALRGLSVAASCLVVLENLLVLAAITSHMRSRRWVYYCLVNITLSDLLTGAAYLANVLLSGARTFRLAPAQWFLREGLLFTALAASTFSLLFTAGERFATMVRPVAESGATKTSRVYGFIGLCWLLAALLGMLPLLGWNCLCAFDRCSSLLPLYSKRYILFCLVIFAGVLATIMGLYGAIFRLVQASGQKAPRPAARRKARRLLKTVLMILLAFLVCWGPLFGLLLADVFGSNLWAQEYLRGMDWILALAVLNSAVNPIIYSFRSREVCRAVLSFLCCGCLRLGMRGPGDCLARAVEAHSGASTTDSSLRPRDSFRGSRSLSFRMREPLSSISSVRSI
S1P4 antagonist: human S1P4 receptor antagonism. O95977. S1P4-expressing cells, antagonist mode, reporter read-out. inhibition, % at 4.98 µM. 220,000 tested, 0.26% active. AID 1510; in the data active = inhibition above about 29%;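 also: 0% = wells stimulated with agonist and 100% = vehicle wells without agonist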
NPY-Y2 PAM-ag: human NPY-Y2 potentiation or agonism, primary screen | P49146 | cells expressing NPY-Y2, potentiator/agonist read-out | activation, % at 3.6 µM | 220,000 tested, 0.45% active | AID 1359; in the data active = activation above about 27%;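 also: cells stimulated with NPY near EC25 plus isoproterenol at EC100; 0% = vehicle plus submaximal agonist and 100% = vehicle plus saturating agonist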
NPY-Y2 antag: blocks the human neuropeptide Y Y2 receptor; AID 793; inhibition, % at 2.7 µM; NPY-Y2 expressing cells, antagonist mode; 140,000 tested, 0.99% active; in the data active = inhibition above about 17%;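 also: 0% = vehicle with agonist challenge and 100% = reference antagonist with challenge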
NPY-Y1 PAM-ag: potentiators or agonists of human neuropeptide Y receptor Y1; P25929; NPY-Y1 expressing cells, potentiator/agonist activation; activation, % at 3.6 µM; 220,000 tested, 0.37% active; AID 1304; in the data active = activation above about 33%, passing the limit was not always enough;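 also: cells stimulated with NPY at EC10 then isoproterenol at EC100; 0% = low agonist plus stimulus and 100% = saturating agonist plus stimulus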
* marks the source's active call; other numbers are inactive results; x = no result shown. In the library only some 2.4% were active in any assay of this set; here they are far more common.

SMILES	NPY-Y1 antag	S1P4 ag	S1P4 antagonist	NPY-Y2 PAM-ag	NPY-Y2 antag	NPY-Y1 PAM-ag
COc1ccc(NC(=O)CSc2ccc3ccccc3c2)cc1S(=O)(=O)N1CCCCC1	-1	0	20	9	2	-19
Cc1cccn2cc(COc3ccc(-c4ccccc4)cc3)nc12	11	0	1	-4	x	-3
O=C(CSc1nc(C2CC2)nc2sc3c(c12)CCCC3)NCc1ccco1	2	0	-21	5	11	-6
CN1C(=O)C2(C(C#N)=C(N)Oc3n[nH]c(-c4ccc(Cl)cc4)c32)c2ccccc21 (configuration not stated)	-9	1	-5	43*	-1	40*
Cc1ccc(-n2ncc(C(=O)Nc3ccc(Cl)cc3)c2C2CCNCC2)cc1C	20*	1	-5	-18	x	-14
CC(C)(C)C(=O)/C(=C\c1ccc([N+](=O)[O-])cc1)n1cncn1	-1	0	55*	-4	5	-15
CCN(CC)c1ccc(CNc2nc3ccccc3n2CCN2CCCCC2)cc1	14	-2	-3	44*	x	45*
COc1ccc(/C=C/C(=O)NC(=S)NN2CCCCC2c2cccnc2)cc1OC (configuration not stated)	10	4	-6	-15	3	-13
O=C(NCc1nnc(SCC(=O)N2CCCc3ccccc32)o1)c1c(F)cccc1Cl	0	1	-6	-6	x	16
O=S(=O)(c1ccccc1)N1CCN(c2nc(-c3cccs3)nc3ccccc23)CC1	6	1	-7	-6	3	3
COc1ccc(/C=N/Nc2snc(SC)c2C#N)cc1OC	-3	3	-17	8	-2	24
Cc1cccc(/C(N)=N/OC(=O)CCCN2C(=O)c3ccccc3C2=O)c1	29*	-1	6	-18	8	-30
CCOc1ccccc1CN1CCN(Cc2[nH]c3ccccc3c2C)CC1CCO (configuration not stated)	21*	3	3	-13	x	-26
Cc1cccc(C)c1Nc1c(-c2ccc(N3CCOCC3)cc2)nc2cnccn12	x	1	12	71*	x	84*
N#CCN1CCN(CC(=O)c2ccc(Br)cc2)CC1	x	2	-5	-19	x	-20
CC(C)CC(=O)NC(Nc1ccc([N+](=O)[O-])cc1)C(Cl)(Cl)Cl (configuration not stated)	-3	-1	-10	13	2	14
COc1ccc(-n2nc(C#N)c(Cl)cc2=O)cc1	-5	-5	30*	10	x	21
COc1cc(-c2nnc(SCC3(c4ccccc4)OCCO3)o2)cc(OC)c1OC	3	0	-6	-17	4	-23
Cc1ccc(Nc2nc(N3CCOCC3)c3ccccc3n2)cc1	23*	-1	6	-53	8	-38
Cc1ccc(NC(=O)c2cc([N+](=O)[O-])ccc2NCc2cccnc2)cc1Cl	-6	0	0	15	-4	39*
CCCn1c(CN(C)Cc2ccccc2)nc2c1c(=O)n(C)c(=O)n2C	2	0	0	0	7	2
Cc1ccc(C2=C(c3ccc([N+](=O)[O-])cc3)C(=O)OC2)cc1C	-1	3	-12	6	x	-16
Cn1c(-c2ccc(Cl)cc2)cnc1NCc1cc2c(cc1[N+](=O)[O-])OCO2	-8	0	-7	47*	0	47*
COC(=O)c1ccccc1NC(=O)CN1CCN(C23CC4CC(CC(C4)C2)C3)CC1	96*	-2	-6	-39	64*	-127
COc1ccc(Nc2ccc(C(N)=O)cc2[N+](=O)[O-])cc1	5	2	-27	6	x	9
SMILES	NPY-Y1 antag	S1P4 ag	S1P4 antagonist	NPY-Y2 PAM-ag	NPY-Y2 antag	NPY-Y1 PAM-ag
Cc1nc2ccc(NC(=O)c3cccc(S(=O)(=O)N4CC(C)OC(C)C4)c3)cc2s1 (configuration not stated)	6	-2	-3	5	1	15
O=C1c2cccc3c([N+](=O)[O-])ccc(c23)C(=O)N1c1nccs1	-5	0	99*	5	0	-2
C=CCn1c(O)c(N=NC(=O)CNC(=O)c2ccco2)c2ccccc21	12	1	-28	5	3	-28
Cc1oc(C(C)(C)C)cc1C(=O)N1CCN(C(c2ccccc2)c2ccccc2)CC1	x	0	8	11	x	9
CC(C)(CC(=O)O)CC(=O)Nc1ccc(Cl)c(Cl)c1	x	1	3	-26	x	-51
CC12CC(NC(=O)N1c1ccc(C(=O)N3CCN(c4ccccn4)CC3)cc1)c1ccccc1O2 (configuration not stated)	2	-2	7	35*	0	52*
Cc1ccc(NC(=S)N/N=C/c2c(C)[nH]c3ccccc23)cc1	-11	0	10	37*	x	51*
Cc1cc(C)n(-c2ccc(F)cc2CN2CCN(C3CCCC3)C(CCO)C2)n1 (configuration not stated)	20*	1	10	-10	x	17
Cc1cccc(-c2nc3ccccc3c(=O)n2NC(=O)/C=C/c2ccc([N+](=O)[O-])cc2)c1	80*	1	14	-20	105*	-90
CCOC(=O)Cn1c(S(=O)(=O)Cc2ccc(F)cc2)nc(-c2ccccc2)c1-c1ccccc1	38*	2	-19	-10	26*	12
O=C(/C=C/c1cccc([N+](=O)[O-])c1)Nn1c(-c2ccccc2F)nc2ccccc2c1=O	46*	0	4	-19	66*	-89
COc1ccc(OCC(=O)N2CCN(c3cccc(C(F)(F)F)c3)CC2)cc1	2	-1	-5	100*	10	72*
COc1cc2c(cc1OC)CN(C1CC(=O)N(c3c(C)cccc3C)C1=O)CC2 (configuration not stated)	-4	1	1	0	x	12
CN1C(=O)CSc2ccc(NC(=O)N3CCN(c4ccccc4)CC3)cc21	1	0	-33	-7	x	-4
O=C(NCCCn1ccnc1)c1sc2cccc(F)c2c1Cl	2	1	14	0	4	-9
COc1ccc(C2=NOC(CNC(=S)N3CCOCC3)C2)cc1 (configuration not stated)	x	0	-15	-18	x	39
CC(C)(C)c1ccc(CN(Cc2ccccc2)C(c2ccccn2)c2nnnn2C(C)(C)C)cc1 (configuration not stated)	0	1	0	-10	1	3
COC(=O)[C@@H]1C(c2c(OC)cc(OC)cc2OC)=NO[C@H]1C(=O)OC	-10	0	-26	42*	-1	56*

Compound activity (PubChem BioAssay)
